Shown are actives, neighbours in structure and some others; about 1.9% of the full set was active somewhere.
VIM-2 inh: blocks Pseudomonas aeruginosa VIM-2 metallo-beta-lactamase | purified VIM-2, nitrocefin hydrolysis, epi-absorbance fluorescence | inhibition, % at 5.6 µM | hit rate 0.89% among 290,000;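 active = inhibition above the mean of all tested compounds plus 3 SD, cutoff set per screening run, cut at about 7.5% in these data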;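 also: red hydrolysis product quenches plate fluorescence so inhibitors raise well fluorescence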
IMP-1 inh-1: inhibitors of Pseudomonas aeruginosa IMP-1 metallo-beta-lactamase. purified IMP-1, nitrocefin hydrolysis, epi-absorbance fluorescence. inhibition, % at 5.6 µM. hit rate 0.45% among 290,000. AID 1556;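 active = inhibition above the mean plus 3 SD of all compounds in the same screening run, cut at about 4.5% in these data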
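assay system = purified recombinant IMP-1 metallo-beta-lactamase enzyme | schedule = 15 min preincubation plus 25 min reaction at 25 °C | signal = Epi-absorbance fluorescence, 480 nm excitation, 530 nm emission | read-out basis = percent inhibition from optical density relative to buffer-blank wells | controls = IMP-1 with DMSO as 0%, enzyme-free DMSO as 100%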
HCV core dimer: HCV core protein dimerization inhibition; TR-FRET GST/Flag-core106 dimerization, 1536-well; inhibition, % at 5 µM; hit rate 0.33% among 300,000; AID 1899;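 active = inhibition above the mean of all tested compounds plus 3 SD, set per screening campaign, cut at about 45% in these data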
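test system = GST/Flag-tagged HCV core106 proteins | probe or stimulus = Eu donor and XL665 acceptor anti-tag antibodies | times = compound-protein-antibody incubation 4 h at 22.5 °C | signal = TR-FRET, excitation 340 nm, emission 617 and 671 nm | measure = percent inhibition of core106 dimerization signal | controls = wells lacking GST-core106 and wells with excess unlabelled core106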
NadD block: blocks S. aureus nicotinate mononucleotide adenylyltransferase; purified NadD enzyme, colorimetric absorbance read-out; inhibition, % at 20 µM; hit rate 0.78% among 360,000; in the data active = inhibition above about 26%
IMP-1 inh-2: IMP-1 inhibition, counter-screen for VIM-2 inhibitors. shares compounds with VIM-2 inh. purified IMP-1, nitrocefin hydrolysis, epi-absorbance fluorescence. inhibition, % at 5.6 µM. 1,300 tested, under 10 active. AID 1856; call rule not given here
VIM-2 FRET inh: counter-screen for VIM-2 inhibitors: epi-absorbance artifacts via FRET. hit rate 23% among 1,300. inhibition, % at 5.6 µM. purified VIM-2, CCF2 FRET substrate hydrolysis. shares compounds with VIM-2 inh;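 active = inhibition above the mean of all tested compounds plus 3 SD, cut at about 19% in these data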
TEM-1 inh: blocks E. coli TEM-1 beta-lactamase in VIM-2 selectivity screen. AID 1866. hit rate 3% among 1,300. inhibition, % at 5.6 µM. shares compounds with VIM-2 inh. Purified TEM-1, nitrocefin hydrolysis, epi-absorbance fluorescence;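 active = inhibition above that campaign's mean inhibition plus 3 SD, cut at about 0.46% in these data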
Target sequence (P62593 whole entry, looked up): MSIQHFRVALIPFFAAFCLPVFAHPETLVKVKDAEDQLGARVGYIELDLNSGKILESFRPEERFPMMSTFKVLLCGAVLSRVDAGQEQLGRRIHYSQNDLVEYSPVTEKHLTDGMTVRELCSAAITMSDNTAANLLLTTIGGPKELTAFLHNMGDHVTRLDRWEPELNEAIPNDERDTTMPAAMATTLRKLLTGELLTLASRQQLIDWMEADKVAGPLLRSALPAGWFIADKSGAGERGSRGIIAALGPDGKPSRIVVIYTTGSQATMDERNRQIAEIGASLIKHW
VIM-2 inh conf: confirmation of P. aeruginosa VIM-2 metallo-beta-lactamase inhibitors; AID 2187; inhibition, % at 5.6 µM; shares compounds with VIM-2 inh; purified VIM-2, nitrocefin hydrolysis, epi-absorbance; hit rate 96% among 1,300;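 active = inhibition of the VIM-2 beta-lactamase enzyme above about 11% from the earlier first-round screen, limit read from the data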
Large screens that a line does not name were inactive (follow-up assays come after a bar, where shown).

O=C(Cc1coc2ccc3ccccc3c12)Nc1nnc(C2CC2)s1	none
O=C(CCS(=O)(=O)c1ccc(Cl)cc1)Nc1nnc(-c2ccco2)o1	none (no result: VIM-2 inh, IMP-1 inh-1)
CCN(CC)CCCNc1nc2ccccc2c2nc(-c3ccncc3)nn12	VIM-2 inh 28 | IMP-1 inh-2 inactive | VIM-2 FRET inh inactive | TEM-1 inh inactive | VIM-2 inh conf 37
Cc1cc(=O)oc2c(C)c(OCC(=O)NC3CCN(Cc4ccccc4)CC3)ccc12	VIM-2 inh 13.2 | IMP-1 inh-2 inactive | VIM-2 FRET inh inactive | TEM-1 inh inactive | VIM-2 inh conf 21.3
O=C1COc2ccc(C(=O)COC(=O)c3sc4ccccc4c3Cl)cc2N1	none
Cc1ccc(S(=O)(=O)N2[C@@H](c3ccc(Cl)cc3)C(C(=O)O)=CC[C@H]2c2cccs2)cc1	none (no result: VIM-2 inh, IMP-1 inh-1)
COc1cc2nc(NCCCN3CCN(C)CC3)n3nc(-c4ccccc4)nc3c2cc1OC	VIM-2 inh 28 | IMP-1 inh-2 inactive | VIM-2 FRET inh inactive | TEM-1 inh inactive | VIM-2 inh conf 48
CC(=O)c1c2c3c(cccc3n(C)c1=O)C(=O)c1ccccc1-2	VIM-2 inh 22.4 (no result: NadD block) | IMP-1 inh-2 inactive | VIM-2 FRET inh inactive | TEM-1 inh inactive | VIM-2 inh conf 29.7
CCCNC(=O)COc1ccc(-c2nn(C)c(=O)c3ccccc23)cc1	VIM-2 inh 12.6 | IMP-1 inh-2 inactive | VIM-2 FRET inh inactive | TEM-1 inh inactive | VIM-2 inh conf 20.2
Cc1ccc(S(=O)(=O)c2c(N)n(/N=C/c3ccco3)c3nc4ccccc4nc23)cc1	none
C=CCn1c2ccccc2c2nn(C)c(=S)nc21	VIM-2 inh 14 | IMP-1 inh-2 inactive | VIM-2 FRET inh inactive | TEM-1 inh inactive | VIM-2 inh conf 17
Cc1cc(NCCN2CCOCC2)n2nc(C)c(-c3ccc(Cl)cc3)c2n1	none
CC(=O)Nc1ccc(S(=O)(=O)NC2(C(F)(F)F)C(=O)Nc3c2c(=O)[nH]c(=O)n3Cc2cccnc2)cc1 (stereo not drawn)	none
COc1ccc(OCC(O)Cn2c(N)nc3c2c(=O)[nH]c(=O)n3C)cc1 (stereo not drawn)	none
CCc1nc(Nc2ccncc2)c2oc3ccccc3c2n1	VIM-2 inh 44.1 | IMP-1 inh-2 inactive | VIM-2 FRET inh inactive | TEM-1 inh inactive | VIM-2 inh conf 54.1
Cc1ccc(C(=O)Nc2ccc3cn[nH]c3c2)cc1S(=O)(=O)N1CCOCC1	none
CCN=C1S/C(=C/c2ccc(-c3ccc(Cl)cc3C(=O)O)o2)C(=O)N1CC	VIM-2 inh 13.3 | IMP-1 inh-2 inactive | VIM-2 FRET inh 18.8 | TEM-1 inh inactive | VIM-2 inh conf 16.3
O=C(O)Cc1ccc(C(=O)c2ccc(Cl)cc2Cl)s1	none
Cc1cccc(NC(=O)COc2ccc(-c3nn(C)c(=O)c4ccccc34)cc2)c1	VIM-2 inh 15.8 | IMP-1 inh-2 inactive | VIM-2 FRET inh inactive | TEM-1 inh inactive | VIM-2 inh conf 18.2
NC(=O)C1CCN(C2=C(NS(=O)(=O)c3ccc(Br)cc3)C(=O)c3ccccc3C2=O)CC1	none
CCN=C1S/C(=C\c2ccc(-c3cccc(C(=O)O)c3)o2)C(=O)N1CC	none
CC(C)Oc1ccc(CNC(=O)Cn2c(=O)c3cccn3c3cccnc32)cc1	none
O=C(c1ccco1)N1CCN(C(=O)N2CCCCC2)CC1	none
COC/C=C/C1=CC2=CC(=O)C(C)(OC(=O)c3cccs3)C(=O)C2=CO1 (stereo not drawn)	none (no result: VIM-2 inh, IMP-1 inh-1, NadD block)
COc1cccc(CN2CC(C(=O)NC3CCC3)CCC2=O)c1 (stereo not drawn)	none
COc1cccc(/C=C2\SC(=S)N(C(C(=O)O)c3ccccc3)C2=O)c1OC (stereo not drawn)	VIM-2 inh 31.9 | IMP-1 inh-2 inactive | VIM-2 FRET inh 26.1 | TEM-1 inh inactive | VIM-2 inh conf 18.1
CCN1CCN(c2ncc(C(=O)Nc3ccccc3C(=O)OC)c3ccccc23)CC1	VIM-2 inh 18 | IMP-1 inh-2 inactive | VIM-2 FRET inh inactive | TEM-1 inh inactive | VIM-2 inh conf 30
Cc1nc(Nc2ccncc2)c2oc3ccccc3c2n1	VIM-2 inh 44.8 | IMP-1 inh-2 inactive | VIM-2 FRET inh inactive | TEM-1 inh inactive | VIM-2 inh conf 56.6
Cc1c(OCC(=O)NC2CCN(Cc3ccccc3)CC2)ccc2c3c(c(=O)oc12)CCC3	VIM-2 inh 35.6 | IMP-1 inh-2 inactive | VIM-2 FRET inh inactive | TEM-1 inh inactive | VIM-2 inh conf 45.3
